Sampled rows, rich in hits. Any-hit rate of the full collection: about 3.5%.
RGS4 block: inhibitors of human RGS4 | P49798 | HEK293 M3R/RGS4 inducible, Fluo-4 calcium flux; stronger effect = higher value; triggered by carbachol at its EC20 | B-score at 10 µM | 0.45% of 310,000 active | AID 463165;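 active = B-score, a plate-corrected calcium signal, over three deviations above library mean, with baseline fluorescence within five deviations of library mean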;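 note: RGS4 expression induced by doxycycline in cells with stable M3 receptor; B-score is computed from the integrated fluorescence ratio over baseline after carbachol; higher B-score means a larger calcium signal and so more RGS4 inhibition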
MrgX1 ag: human MrgX1 receptor agonism, primary screen | Q96LB2 | MrgX1-HEK293 cells, Fluo-4 calcium fluorescence, agonist mode; stronger effect = higher value | B-score at 10 µM | 0.44% of 310,000 active | AID 588627;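 active = calcium response B-score plate-corrected fluorescence ratio at least 3 library SD, with starting fluorescence B-score inside 5 SD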
Target sequence (Q96LB2 whole entry, looked up): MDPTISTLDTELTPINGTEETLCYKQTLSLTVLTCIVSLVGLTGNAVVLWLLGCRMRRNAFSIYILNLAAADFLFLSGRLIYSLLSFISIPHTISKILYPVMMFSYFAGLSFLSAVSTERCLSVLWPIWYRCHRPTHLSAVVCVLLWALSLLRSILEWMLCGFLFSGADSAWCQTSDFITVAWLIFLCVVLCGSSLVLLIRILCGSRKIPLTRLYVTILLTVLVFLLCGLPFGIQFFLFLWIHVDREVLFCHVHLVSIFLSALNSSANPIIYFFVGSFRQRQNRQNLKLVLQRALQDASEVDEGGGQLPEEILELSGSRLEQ
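Material – MrgX1-expressing HEK293 cells · Input – 15,000 cells seeded per well · Dosing – compound as first of three additions · Times – overnight seeding, then 1 h dark dye loading · Measured by – kinetic Fluo-4 NW fluorescence of intracellular calcium · Read-out – B-scored fluorescence response ratio · Benchmarks – positive and negative control wells on each plate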
RGS4 pot: potentiators or activators of RGS4. HEK293 M3R/inducible RGS4, carbachol calcium flux Fluo4; stronger effect = lower value. B-score at 10 µM. 0.92% of 310,000 active. AID 463111;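 active = B-score of the integrated calcium signal more than 4 SD below the library mean, with starting fluorescence not abnormally high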;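 note: negative B-score means reduced calcium response which marks RGS4 activation or potentiation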
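System: HEK293 FlpIn-TREx cells, stable M3R, doxycycline-inducible RGS4. Timing: overnight RGS4 induction, 30 min dye load 37 °C, 20 min compound RT. Also added: carbachol, ECmax concentration. Measured by: Fluo4 fluorescence kinetic imaging of calcium. Evaluation: integrated calcium ratio converted to B score.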
MrgX1 allo act: human MrgX1 positive allosteric modulation, primary screen. MrgX1-HEK293, Fluo-4 calcium flux, FDSS; stronger effect = higher value. 0.63% of 310,000 active. B-score at 10 µM. Q96LB2. AID 588675;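 active = plate-corrected calcium response at least 3 library SD above typical, normal starting fluorescence, not activating the receptor alone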;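 note: compound read alongside a low EC10 to EC30 dose of BAM8-22 agonist; peak minus trough fluorescence over baseline measured at the second addition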
MrgX1 antagonist: blocks BAM8-22 activation of human MrgX1 receptor; Q96LB2; MRGX1-HEK293 calcium flux, Fluo-4, BAM8-22 antagonism; stronger effect = lower value; B-score at 10 µM; 1.3% of 310,000 active; AID 588676;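 active = calcium-response B-score plate-corrected more than 3 library SD below zero, starting fluorescence within 5 deviations, no agonist response on first addition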;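 note: peak minus trough fluorescence over baseline after final BAM8-22 challenge near maximal dose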
Each line names hits and unclear results; the compound was inactive in the other large screens.

CC1CCCN(C(=O)c2ccc3c(c2NCCO)C(=O)c2ccccc2C3=O)C1 (centres undefined)	MrgX1 allo act 8
Cc1ccc(S(=O)(=O)Nc2c(C)nc3nc(C)[nH]n3c2=O)cc1	none
Cc1ccc(/C=C2\Oc3c(ccc(O)c3CN3CCN(C)CC3)C2=O)cc1	RGS4 pot -9.6
CCCCCOc1ccc(NC(=O)C(=O)NCC2CCCN2CC)cc1 (centres undefined)	MrgX1 antagonist -6.99
O=C(O)CCCn1cc(NC(=O)c2ccco2)cn1	none
Cc1ccc(NC(=O)/C(Cl)=C/c2ccccc2)cc1C	MrgX1 allo act 8.96
CCOC(=O)Cc1csc(NS(=O)(=O)c2ccc3ccccc3c2)n1	none
COc1cccc(C2=CC(c3ccc(OC)c(OC)c3OC)n3nnnc3N2)c1 (centres undefined)	none
COc1ccccc1C(=O)N(CCC1CCCN1C)c1nc2ccccc2s1 (centres undefined)	none
Cc1ccc(C(=O)O/N=C2/CC3CCC2(C)[C@@]3(C)CBr)cc1 (some centres undefined)	none
COC1=C(Nc2ccccc2)C(=O)c2ccccc2C1=O	MrgX1 allo act 10.1
O=C1N/C(=C/c2cccs2)C(=O)N1Cc1ccccc1F	none
COc1ccc(NC(=S)N(Cc2ccc(Cl)cc2)Cc2ccc(C(=O)O)cc2)cc1Cl	MrgX1 antagonist -4.64
CCOC(=O)COn1c(-c2cccc(Cl)c2)nc2ccc([N+](=O)[O-])cc21	MrgX1 antagonist -6.23
Cc1cc(C(=O)N2CCN(C(c3ccccc3)c3ccccc3)CC2)no1	none
Cc1c(CCO)c(=O)[nH]n1S(=O)(=O)c1ccc(Cl)cc1Cl	none
CCC(C)NC(=O)c1ccc(-n2c(=S)[nH]c3ccccc3c2=O)cc1 (centres undefined)	none
CC(C)(C)C(=O)/C(=C\c1ccc([N+](=O)[O-])cc1)n1cncn1	RGS4 block 14, MrgX1 ag 34
COc1cc(Br)cc(/C=N/NC(=O)Cc2ccccc2)c1O	none
O=C(C[n+]1cc(-c2ccccc2)n2c1CCC2)N1c2ccccc2Sc2ccccc21	none
CCC1CCCCN1S(=O)(=O)c1ccc(C(=O)Nc2nnc(-c3ccccc3Cl)o2)cc1 (centres undefined)	MrgX1 ag 38
Cc1ccc(S(=O)(=O)c2cn(Cc3ccc(F)cc3)c3cc4c(cc3c2=O)OCO4)cc1	MrgX1 antagonist -4.56
O=C(CN1C(=O)S/C(=C\C=C\c2ccccc2)C1=O)Nc1ccccc1C(=O)O	none
CCN1CCN(c2ncc(C(=O)Nc3c(F)cc(F)cc3Br)c3ccccc23)CC1	none
C[C@H](NC(=O)c1ccc(Cl)cc1)C(=O)NCCc1ccc(S(N)(=O)=O)cc1	none
COc1ccc(S(=O)(=O)N2CCC(C(=O)NCc3cccnc3)CC2)cc1Cl	none
OCc1ccccc1SSc1ccccc1CO	MrgX1 ag 41
COC(=O)c1cc(NS(=O)(=O)c2ccc(N3CCOCC3)c(N)c2)cc(C(=O)OC)c1	none
CCCCOP(=O)(c1ccc(N(C)C)cc1)C(Nc1ccccc1)c1ccccc1 (centres undefined)	RGS4 pot -7.3
Cc1ccc2nc(-c3ccccc3)nc(SC(C)C(=O)NCc3cccs3)c2c1 (centres undefined)	MrgX1 antagonist -7.3
CC1Cc2ccccc2N1S(=O)(=O)c1cccc(C(=O)NCCCO)c1 (centres undefined)	none
Cc1cc(=O)oc2cc(OCC(=O)N3CCN(C(=O)C4COc5ccccc5O4)CC3)ccc12 (centres undefined)	none
COc1cc(C(=O)N/N=C/c2ccc(OC(=O)c3cccc(C)c3)c(OC)c2)ccc1O	RGS4 pot -7.1
CSc1ccc(/C=C2\C(=N)N3N=C(CC(=O)N4CCOCC4)SC3=NC2=O)cc1	MrgX1 allo act 11.1
CN1CCc2c(sc3c2C(=O)NC(c2ccco2)N3)C1 (centres undefined)	MrgX1 ag 27
Cc1ccc(S(=O)(=O)/N=c2\sccn2C)cc1	none
COc1ccc2oc(=O)c(C(=O)NCc3ccc4c(c3)OCO4)cc2c1	MrgX1 antagonist -6.1
COc1ccc(OCc2n(CC(=O)OC3CC(C)CCC3C(C)C)c3ccccc3[n+]2C)cc1 (centres undefined)	MrgX1 antagonist -14.3
N#C/C(=C(/O)c1ccc(F)cc1)c1nc2ccccc2s1	MrgX1 ag 29
CCC(=O)Nc1nc(C)c(-c2csc(Nc3cccc(O)c3)n2)s1	RGS4 pot -7.3, MrgX1 antagonist -5.4
c1ccc(N2CC[N+]3(CCCC3)CC2)nc1	none
O=C1COc2ccc(S(=O)(=O)CCC(=O)NC3CCCCC3)cc2N1	none

Screening results from PubChem BioAssay.
